For data set [1], the system named is Plasmodium cynomolgi. The experiment in a line: Antimalarial activity against Plasmodium cynomolgi infected in rhesus monkey assessed as delay in patency time at 0.316 mg/kg, po administered one day before infection, on day of infection followed by 1 day post infection. The class given is functional. In a few lines: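 Rhesus monkeys challenged with P. cynomolgi sporozoites. Oral dosing on days −1, 0 and 1 in HECT or MC vehicle, with dose in (mg/kg)/day. Read-out is the first day of patency and the delay in patency relative to vehicle-treated controls.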

Data set [2] is described as follows: Half life in im dosed rhesus monkey. The class given is ADME, organism-based, Macaca mulatta. The following applies: in vivo.
Data set [3] can be described thus: Half life in po dosed rhesus monkey. It counts as ADME, organism-based, Macaca mulatta. The following applies: in vivo.
Data set [4] relates to Rhesus monkey. The experiment in a line: Drug uptake in rhesus monkey after 24 hrs relative to control. Conditions: in vivo. The class given is ADME, organism-based, Macaca mulatta.
Data set [5] has as its system Rhesus monkey. The experiment in a line: Drug uptake in im dosed rhesus monkey measured after 24 hrs. Conditions: in vivo. It counts as ADME, organism-based, Macaca mulatta.
Data set [6] has as its system Rhesus monkey. Nature of the data set: Drug uptake in po dosed rhesus monkey measured after 24 hrs. Conditions: in vivo. It counts as ADME, organism-based, Macaca mulatta.
Data set [7] relates to Rhesus monkey. Nature of the data set: Drug uptake in im dosed rhesus monkey assessed as 1-(3,4-dichlorophenyl)-2-(1-isopropyl-4,5-dioxo-4,5-dihydro-1H-imidazol-2-yl)guanidine measured after 24 hrs. It counts as ADME, organism-based, Macaca mulatta. Conditions: in vivo.
The subject of data set [8] is Rhesus monkey. The experiment in a line: Drug uptake in po dosed rhesus monkey assessed as 1-(3,4-dichlorophenyl)-2-(1-isopropyl-4,5-dioxo-4,5-dihydro-1H-imidazol-2-yl)guanidine measured after 24 hrs. It counts as ADME, organism-based, Macaca mulatta. The following applies: in vivo.
Data set [9] concerns Plasmodium cynomolgi. Nature of the data set: Antimalarial activity against Plasmodium cynomolgi infected in rhesus monkey assessed as time delayed in relapse of patency at 10 mg/kg/day, po administered for 7 days. The class given is functional. In a few lines: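 Rhesus monkeys that developed P. cynomolgi parasitemia in the prophylaxis test were used once parasitemia reached 5000 parasites/mm³. Oral chloroquine 10 (mg/kg)/day was given for 7 days, with test agent given alongside. Relapse was monitored. Monkeys with no relapse after 100 days were counted as radically cured. Relapsing controls were retreated with chloroquine and followed for a second relapse.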

As for `COc1cc(C)c2c(Oc3cccc(C(F)(F)F)c3)c(OC)cc(NC(C)CCCN)c2n1` (centres undefined) [TAFENOQUINE], the Time in the data set on Plasmodium cynomolgi [1] worked out at 2 days.
On to `CC(C)N1C(=O)C(=O)NC1=NC(=NC(=O)OC(C)(C)C)Nc1ccc(Cl)c(Cl)c1`, for which the figures for the half-life in [2] and in data set [3] were 70.5 h and 8.9 h, respectively. Besides, the Ratio with Rhesus monkey [4] was 10. For the same molecule, the Drug uptake was 96% with Rhesus monkey [5], 86% in the data set with Rhesus monkey [6], 4% in the data set with Rhesus monkey [7] and 4% with Rhesus monkey [8].
Consider `CCN(CC)CCCC(C)Nc1ccnc2cc(Cl)ccc12` (centres undefined) [CHLOROQUINE], for which the Time with Plasmodium cynomolgi [9] was determined as 11 days.

(Values after ChEMBL document CHEMBL1828547, “Synthesis and antimalarial activity of 2-guanidino-4-oxoimidazoline derivatives” (J Med Chem, 2011).)
